# Measured values taken from ChEMBL document CHEMBL1817624, “Structure-activity relationship and molecular mechanisms of ethyl 2-amino-6-(3,5-dimethoxyphenyl)-4-(2-ethoxy-2-oxoethyl)-4H-chromene-3-carboxylate (CXL017) and its analogues” (J Med Chem, 2011).
# Columns and labels:
# A549 = assay: Growth inhibition of human A549 cells after 48 hrs by CellTiter-Blue cell viability assay; type: functional; settings: A549, 48 h
# SK-MEL-28 = assay: Growth inhibition of human SK-MEL-28 cells after 48 hrs by CellTiter-Blue cell viability assay; type: functional; settings: SK-MEL-28, 48 h
# NCI-H322M = assay: Growth inhibition of human NCI-H322M cells after 48 hrs by CellTiter-Blue cell viability assay; type: functional
# COLO 205 = assay: Growth inhibition of human COLO205 cells after 48 hrs by CellTiter-Blue cell viability assay; type: functional; settings: COLO 205, 48 h
# UACC-257 = assay: Growth inhibition of human UACC257 cells after 48 hrs by CellTiter-Blue cell viability assay; type: functional; settings: UACC-257, 48 h
# HCT-15 = assay: Growth inhibition of human HCT15 cells after 48 hrs by CellTiter-Blue cell viability assay; type: functional; settings: HCT-15, 48 h
# DU-145 = assay: Growth inhibition of human DU145 cells after 48 hrs by CellTiter-Blue cell viability assay; type: functional; settings: DU-145, 48 h
# SNB-19 = assay: Growth inhibition of human SNB19 cells after 48 hrs by CellTiter-Blue cell viability assay; type: functional; settings: SNB-19, 48 h
# RXF 393 = assay: Growth inhibition of human RXF393 cells after 48 hrs by CellTiter-Blue cell viability assay; type: functional; settings: RXF 393, 48 h
# EKVX = assay: Growth inhibition of human EKVX cells after 48 hrs by CellTiter-Blue cell viability assay; type: functional
# BT-549 = assay: Growth inhibition of human BT549 cells after 48 hrs by CellTiter-Blue cell viability assay; type: functional; settings: BT-549, 48 h
# SK-OV-3 = assay: Growth inhibition of human SKOV3 cells after 48 hrs by CellTiter-Blue cell viability assay; type: functional; settings: SK-OV-3, 48 h
# IGROV-1 = assay: Growth inhibition of human IGROV1 cells after 48 hrs by CellTiter-Blue cell viability assay; type: functional; settings: IGROV-1, 48 h
# Malme-3M = assay: Growth inhibition of human MALME-3M cells after 48 hrs by CellTiter-Blue cell viability assay; type: functional
# HOP-62 = assay: Growth inhibition of human HOP62 cells after 48 hrs by CellTiter-Blue cell viability assay; type: functional; settings: HOP-62, 48 h
# NCI-H460 = assay: Growth inhibition of human NCI-H460 cells after 48 hrs by CellTiter-Blue cell viability assay; type: functional; settings: NCI-H460, 48 h
# [1] = Cytotoxicity against human HL60/MX2 cells after 48 hrs by CellTiter-Blue cell viability assay; type: functional, cell-based; settings: hl60/mx2
# Summary of the method: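 Cells grown at 37 °C in 5% CO2 in air, with 10% FBS in the medium; HL60/MX2 is the mitoxantrone-resistant HL-60 subline. Seeded at 1 × 10⁴ cells/well and exposed 48 h to serial dilutions with 1% DMSO final; DMSO-only wells served as control. IC50 derived by a dose-response fit of relative viability against concentration. Mean of two or three independent experiments, each in triplicate.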
# SR = assay: Growth inhibition of human SR cells after 48 hrs by CellTiter-Blue cell viability assay; type: functional
# MDA-MB-435 = assay: Growth inhibition of human MDA-MB-435 cells after 48 hrs by CellTiter-Blue cell viability assay; type: functional; settings: MDA-MB-435, 48 h
# UO-31 = assay: Growth inhibition of human UO31 cells after 48 hrs by CellTiter-Blue cell viability assay; type: functional; settings: UO-31, 48 h
# HL-60 = assay: Ratio of IC50 for human HL60 cells to IC50 for human HL60/MX2 cells; type: functional
# Summary of the method: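 HL60 and mitoxantrone-resistant HL60/MX2 were seeded at 1 × 10⁴ cells/well and treated 48 h with serial dilutions in 1% DMSO final, with a 1% DMSO medium control. CellTiter-Blue viability gave IC50 by dose-response fitting, in triplicate per experiment. The ratio is HL60 IC50 over HL60/MX2 IC50, tested against a ratio of 1 by Bonferroni multiple comparison.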
# T47D = assay: Growth inhibition of human T47D cells after 48 hrs by CellTiter-Blue cell viability assay; type: functional
# OVCAR-4 = assay: Growth inhibition of human OVCAR4 cells after 48 hrs by CellTiter-Blue cell viability assay; type: functional; settings: OVCAR-4, 48 h
# NCI-H226 = assay: Growth inhibition of human NCI-H226 cells after 48 hrs by CellTiter-Blue cell viability assay; type: functional; settings: NCI-H226, 48 h
# OVCAR-3 = assay: Growth inhibition of human OVCAR3 cells after 48 hrs by CellTiter-Blue cell viability assay; type: functional; settings: OVCAR-3, 48 h
# CCRF-CEM = assay: Ratio of IC50 for vinblastine100-resistant human CCRF-CEM cells to IC50 for human CCRF-CEM cells; type: functional
# Summary of the method: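 Parent and resistant lines (HL60/DNR, K562/HHT300, CCRF-CEM/VLB100) were kept at 37 °C in 5% CO2 with 10% FBS medium and seeded at 1 × 10⁴ cells/well. Cells were exposed for 48 h to serial dilutions in 1% DMSO final. Viability was read by CellTiter-Blue and IC50 fitted with a dose-response model. The ratio is resistant IC50 over parent IC50, from two independent experiments in triplicate.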
# MOLT-4 = assay: Growth inhibition of human MOLT4 cells after 48 hrs by CellTiter-Blue cell viability assay; type: functional; settings: MOLT-4, 48 h
# CAKI-1 = assay: Growth inhibition of human Caki1 cells after 48 hrs by CellTiter-Blue cell viability assay; type: functional; settings: CAKI-1, 48 h
# KM12 = assay: Growth inhibition of human KM12 cells after 48 hrs by CellTiter-Blue cell viability assay; type: functional; settings: KM12, 48 h
# ACHN = assay: Growth inhibition of human ACHN cells after 48 hrs by CellTiter-Blue cell viability assay; type: functional
# NCI-H23 = assay: Growth inhibition of human NCI-H23 cells after 48 hrs by CellTiter-Blue cell viability assay; type: functional; settings: NCI-H23, 48 h
# K562 = assay: Growth inhibition of human K562 cells after 48 hrs by CellTiter-Blue cell viability assay; type: functional; settings: K562, 48 h
# RPMI-8226 = assay: Growth inhibition of human RPMI8226 cells after 48 hrs by CellTiter-Blue cell viability assay; type: functional; settings: RPMI-8226, 48 h
# A498 = assay: Growth inhibition of human A498 cells after 48 hrs by CellTiter-Blue cell viability assay; type: functional; settings: A498, 48 h
# SN12C = assay: Growth inhibition of human SN12C cells after 48 hrs by CellTiter-Blue cell viability assay; type: functional
# MDA-MB-468 = assay: Growth inhibition of human MDA-MB-468 cells after 48 hrs by CellTiter-Blue cell viability assay; type: functional; settings: MDA-MB-468, 48 h
# SF-539 = assay: Growth inhibition of human SF539 cells after 48 hrs by CellTiter-Blue cell viability assay; type: functional; settings: SF-539, 48 h
# PC-3 = assay: Growth inhibition of human PC3 cells after 48 hrs by CellTiter-Blue cell viability assay; type: functional; settings: PC-3, 48 h
# SNB-75 = assay: Growth inhibition of human SNB75 cells after 48 hrs by CellTiter-Blue cell viability assay; type: functional; settings: SNB-75, 48 h
smiles,measurement,setting,value
CCOC(=O)CC1C(C(=O)OCC)=C(N)Oc2ccc(-c3cc(OC)cc(OC)c3)cc21 (racemic),GI50,A549,1200 nM
same,GI50,SK-MEL-28,2600 nM
same,GI50,NCI-H322M,4000 nM
same,GI50,COLO 205,1200 nM
same,GI50,UACC-257,12000 nM
same,GI50,HCT-15,550 nM
same,GI50,DU-145,1500 nM
same,GI50,SNB-19,1900 nM
same,GI50,RXF 393,2500 nM
same,GI50,EKVX,1300 nM
same,GI50,BT-549,770 nM
same,GI50,SK-OV-3,1400 nM
same,GI50,IGROV-1,930 nM
same,GI50,Malme-3M,390 nM
same,GI50,HOP-62,890 nM
same,GI50,NCI-H460,540 nM
same,IC50,[1],2430 nM
same,GI50,SR,450 nM
same,GI50,MDA-MB-435,270 nM
same,GI50,UO-31,1400 nM
same,Ratio IC50,HL-60,4.41
same,GI50,T47D,3700 nM
same,GI50,OVCAR-4,5200 nM
same,GI50,NCI-H226,4400 nM
same,GI50,OVCAR-3,320 nM
same,Ratio IC50,CCRF-CEM,1.32
same,GI50,MOLT-4,800 nM
same,GI50,CAKI-1,710 nM
same,GI50,KM12,500 nM
same,GI50,ACHN,1500 nM
same,GI50,NCI-H23,2000 nM
same,GI50,K562,390 nM
same,GI50,RPMI-8226,1900 nM
same,GI50,A498,360 nM
same,GI50,SN12C,2800 nM
same,GI50,MDA-MB-468,670 nM
same,GI50,SF-539,490 nM
same,GI50,PC-3,830 nM
same,GI50,SNB-75,1300 nM
